In ChEMBL document CHEMBL4613289, “Pharmacophore-Based Design of New Chemical Scaffolds as Translational Readthrough-Inducing Drugs (TRIDs)” (ACS Med Chem Lett, 2020):
The source made the active and inactive calls. The calls are words filed in the database; no cut-off is given here.

Assays:
Type in all cases: cell-based
[1] = Cytotoxicity against rat FRT cells at 12 uM after 24 to 72 hrs by trypan blue staining based assay
Method in brief: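 Wild-type CFTR FRT cells treated with 12 μM compound, with 12 μM PTC124 as the control. Percentages of live and dead cells and cell proliferation were scored at 24, 48 and 72 h after treatment.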

[2] = system: HeLa; test: Induction of read through activity at CFTR gene premature termination codon UGA transfected in human HeLa cells assessed as increase in luciferase activity at 12 uM incubated for 24 hrs by steady-glo luciferase reporter gene assay
Method in brief: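 HeLa cells were transiently transfected with pFLuc-opal (UGA stop) and treated for 24 h at 12 μM, with 12 μM PTC124 as reference. FLuc activity was then measured. pFLuc-WT transfected cells served as the positive control and untreated pFLuc-opal cells as the negative control.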

[3] = organism: Homo sapiens; test: Induction of mutation read through activity at human CFTR G542X mutant premature termination codon UGA transfected in FRT cells assessed as increase in CFTR protein expression at 12 uM incubated for 24 hrs by DAPI-staining based immunofluorescence microscopic analysis
Method in brief: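 FRT cells stably carrying pTracer vectors with human G542X-CFTR or WT-CFTR cDNA were exposed to 12 μM compound for 24 h. CFTR was detected by immunofluorescence microscopy, with membrane stained red and nuclei stained with DAPI. Untreated G542X cells served as the negative control.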

SMILES | Activity [1] | Activity [2] | Activity [3]
O=C(O)c1ccc2nc(-c3ccccc3Cl)[nH]c2c1 | Non-Toxic | Active | Active
COC(=O)c1ccc2nc(-c3cc(Cl)cc(Cl)c3)oc2c1 | Non-Toxic | Active | 
O=S(=O)(Oc1ccc(F)cc1F)c1cccc(S(=O)(=O)Oc2ccc(F)cc2F)c1 | Non-Toxic | Active | 
O=C(O)c1cccc(-c2noc(-c3ccccc3F)n2)c1 [ATALUREN] | Non-Toxic | Active | 
COC(=O)c1csc(COc2cc(Cl)cc(Cl)c2)n1 | Non-Toxic | Active | Active
